# Results taken from BindingDB's records for doi:10.1016/j.bmc.2010.01.049 (Glaxosmithkline, 2010).
# Where a name gives a salt, the structure may show the parent alone.
# What was measured:
# [1] = biological target: Melanocyte-stimulating hormone receptor (Homo sapiens, UniProt Q01726); assay: Agonist activity at human MC1R expressed in CHO cells after 4 hrs by luciferase reporter gene assay
# Summary of the method: (§1)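 CHO-6xCRE-luc+ cells expressing the human receptor, plated at 4000 cells/well in DMEM/F12 with 10% FBS 48 h before assay. Switched to serum-free medium 16 h before compound addition, then incubated 4 h at 37 °C. Luciferase read after 10 min dark adaptation. Activity expressed as % of fold stimulation by 1 × 10^-7 M NDP-aMSH (duplicate control wells).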
# Melanocortin receptor 4 = Melanocortin receptor 4 (Homo sapiens, UniProt P32245); assay: Agonist activity at human MC4R expressed in CHO cells after 4 hrs by luciferase reporter gene assay; summary of the method: as §1
# Melanocortin receptor 4, sequence (P32245 whole entry): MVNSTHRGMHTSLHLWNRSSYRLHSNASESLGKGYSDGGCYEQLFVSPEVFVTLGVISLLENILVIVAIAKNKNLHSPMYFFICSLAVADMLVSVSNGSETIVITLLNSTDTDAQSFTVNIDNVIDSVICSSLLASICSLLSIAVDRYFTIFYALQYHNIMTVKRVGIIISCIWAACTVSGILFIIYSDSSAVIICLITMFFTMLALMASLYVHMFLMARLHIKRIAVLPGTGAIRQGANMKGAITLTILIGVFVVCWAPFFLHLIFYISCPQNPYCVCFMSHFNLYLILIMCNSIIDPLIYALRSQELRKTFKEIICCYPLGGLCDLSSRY
# Melanocyte-stimulating hormone receptor, sequence (Q01726 whole entry): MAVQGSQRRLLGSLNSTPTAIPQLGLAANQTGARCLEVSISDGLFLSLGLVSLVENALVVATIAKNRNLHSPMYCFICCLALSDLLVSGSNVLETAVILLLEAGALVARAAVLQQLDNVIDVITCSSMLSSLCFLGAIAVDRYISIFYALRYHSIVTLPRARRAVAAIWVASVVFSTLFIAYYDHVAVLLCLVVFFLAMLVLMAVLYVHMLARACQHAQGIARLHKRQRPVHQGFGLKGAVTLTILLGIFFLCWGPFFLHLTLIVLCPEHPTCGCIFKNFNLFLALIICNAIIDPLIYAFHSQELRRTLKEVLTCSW
EC50 [1] [µM],EC50 (Melanocortin receptor 4) [µM],SMILES
> 31.6,,CC(C)N(C(=O)CN1C=CN(c2ccccc2)C(=O)[C@@H](Cc2n[nH]c3ccccc23)C1=O)c1ccccc1
,> 31.6,CC(C)N(C(=O)CN1C=CN(c2ccccc2)C(=O)C(Cc2n[nH]c3ccccc23)C1=O)c1ccc(O)cc1 (stereo unspecified)
> 31.6,> 31.6,"COc1ccc(N(C(=O)CN2C=CN(C3CCCCC3)C(=O)C(Cc3ccccc3)C2=O)C(C)C)cc1 (racemic) [(+/-)-2-[4-Cyclohexyl-5,7-dioxo-6-(phenylmethyl)-4,5,6,7-tetrahydro-1H-1,4-diazepin-1-yl]-N-(1-methylethyl)-N-[4-(methyloxy)phenyl]acetamide]"
> 31.6,> 31.6,"COc1ccc(N(C(=O)CN2C=CN(C3CCCCC3)C(=O)C(Cc3n[nH]c4ccccc34)C2=O)C(C)C)cc1 (racemic) [(+/-)-2-[4-Cyclohexyl-6-(1H-indazol-3-ylmethyl)-5,7-dioxo-4,5,6,7-tetrahydro-1H-1,4-diazepin-1-yl]-N-(1-methylethyl)-N-[4-(methyloxy)phenyl]acetamide trifluoroacetate]"
,> 31.6,"COc1ccc(N(C(=O)CN2C=CN(Cc3ccccc3)C(=O)C(Cc3n[nH]c4ccccc34)C2=O)C(C)C)cc1 (racemic) [(+/-)-2-[6-(1H-Indazol-3-ylmethyl)-5,7-dioxo-4-(phenylmethyl)-4,5,6,7-tetrahydro-1H-1,4-diazepin-1-yl]-N-(1-methylethyl)-N-[4-(methyloxy)phenyl]acetamide]"
,> 31.6,"CC(C)N(C(=O)CN1C=CN(c2ccccc2)C(=O)C(Cc2n[nH]c3ccccc23)C1=O)c1ccc(N2CCOCC2)cc1 (racemic) [(+/-)-2-[6-(1H-Indazol-3-ylmethyl)-5,7-dioxo-4-phenyl-4,5,6,7-tetrahydro-1H-1,4-diazepin-1-yl]-N-(1-methylethyl)-N-[4-(4-morpholinyl)phenyl]acetamide]"
,> 31.6,"CC(C)N(C(=O)CN1C=CN(C)C(=O)C(Cc2n[nH]c3cc(F)ccc23)C1=O)c1ccc(F)cc1 (racemic) [(+/-)-2-{6-[(6-Fluoro-1H-indazol-3-yl)methyl]-4-methyl-5,7-dioxo-4,5,6,7-tetrahydro-1H-1,4-diazepin-1-yl}-N-(4-fluorophenyl)-N-(1-methylethyl)acetamide]"
> 31.6,> 31.6,"COc1ccc(N(C(=O)CN2C=CN(c3ccccc3)C(=O)C(Cc3nn(C)c4ccccc34)C2=O)C(C)C)cc1 (racemic) [(+/-)-N-(1-methylethyl)-2-{6-[(1-methyl-1H-indazol-3-yl)methyl]-5,7-dioxo-4-phenyl-4,5,6,7-tetrahydro-1H-1,4-diazepin-1-yl}-N-[4-(methyloxy)phenyl]acetamide]"
